In ChEMBL document CHEMBL6134766, “Design, synthesis, and evaluation of benzhydrylpiperazine-based novel dual COX-2/5-LOX inhibitors with anti-inflammatory and anti-cancer activity” (RSC Med Chem, 2025):
The source made the active and inactive calls. The calls are words filed in the database; no cut-off is given here.

How the values were obtained:
[1] = Acute toxicity in female Wistar rat assessed as drug tolerance up to 500 mg/kg, po measured for 14 days; format: organism-based; details: in vivo, 336 h, time 14 day
How it was run: (§1)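 Followed OECD 423 guideline in healthy female Wistar rats weighing 200–250 g. Animals were housed at 25 ± 2 °C and 45–60% RH on a 12 h light/dark cycle, with free access to water and food.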

[2] = Acute toxicity in female Wistar rat assessed as detrimental effects up to 500 mg/kg, po measured for 14 days; format: organism-based; details: in vivo, 336 h, time 14 day; how it was run: as §1
[3] = test system: Rattus norvegicus; assay: Anti-inflammatory activity in carrageenan-induced paw edema Wistar rat model assessed as swelling thickness of paw at 20 mg/kg, po measured immediately by digital vernier caliper (reference value: 3.48 +/- 0.21 millimeter); format: functional
[4] = test system: Rattus norvegicus; assay: Anti-inflammatory activity in carrageenan-induced paw edema Wistar rat model assessed as swelling thickness of paw at 5 mg/kg, po measured after 4 hrs by digital vernier caliper (reference value: 8.36 +/- 0.78 millimeter); format: functional
[5] = test system: Rattus norvegicus; assay: Anti-inflammatory activity in carrageenan-induced paw edema Wistar rat model assessed as swelling thickness of paw at 20 mg/kg, po measured after 4 hrs by digital vernier caliper (reference value: 8.36 +/- 0.78 millimeter); format: functional
[6] = test system: Rattus norvegicus; assay: Anti-inflammatory activity in carrageenan-induced paw edema Wistar rat model assessed as swelling thickness of paw at 20 mg/kg, po measured after 5 hrs by digital vernier caliper (reference value: 8.47 +/- 0.32 millimeter); format: functional
[7] = test system: Rattus norvegicus; assay: Anti-inflammatory activity in carrageenan-induced paw edema Wistar rat model assessed as swelling thickness of paw at 10 mg/kg, po measured after 6 hrs by digital vernier caliper (reference value: 8.33 +/- 0.42 millimeter); format: functional
[8] = test system: Rattus norvegicus; assay: Anti-inflammatory activity in carrageenan-induced paw edema Wistar rat model assessed as swelling thickness of paw at 20 mg/kg, po measured after 6 hrs by digital vernier caliper (reference value: 8.33 +/- 0.42 millimeter); format: functional
[9] = test system: Rattus norvegicus; assay: Anti-inflammatory activity in carrageenan-induced paw edema Wistar rat model assessed as inhibition of PGE2 level administered orally measured for 6 hrs by ELISA; format: functional, organism-based; details: dose 5-20 mg/kg, route po
How it was run: (§2)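 Paw tissue taken from carrageenan-edema rats dosed orally at 5, 10 or 20 mg kg−1. Tissue rinsed in PBS pH 7.4, minced, homogenized, filtered and centrifuged at 2000 rpm for 20 min at 4 °C. Supernatant assayed by ELISA for PGE2, IL-6, TNF-α and IL-10. Data as mean ± SD.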

[10] = test system: Rattus norvegicus; assay: Anti-inflammatory activity in carrageenan-induced paw edema Wistar rat model assessed as decrease in IL-6 level in paw tissue at 5 to 20 mg/kg, po measured for 6 hrs by ELISA; format: functional, organism-based; details: dose 5-20 mg/kg; how it was run: as §2
[11] = test system: Rattus norvegicus; assay: Anti-inflammatory activity in arachidonic acid-induced paw edema Wistar rat model assessed as swelling thickness of paw at 10 mg/kg, po measured after 1 hr by digital vernier caliper (reference value: 6.51 +/- 0.37 millimeter); format: functional
[12] = test system: Rattus norvegicus; assay: Anti-inflammatory activity in arachidonic acid-induced paw edema Wistar rat model assessed as swelling thickness of paw at 20 mg/kg, po measured after 1 hr by digital vernier caliper (reference value: 6.51 +/- 0.37 millimeter); format: functional
[13] = Toxicity in fasting Wistar rat assessed as ulcer score at 5 mg/kg, po via gavage treated for 3 days consecutively by H and E staining based analysis (reference value: 0); format: organism-based; details: in vivo, 72 h, time 3 day
How it was run: (§3)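 Fasted rats, n = 6/group, gavaged once daily for 3 days in 0.3% Na CMC (vehicle control 0.3% CMC); killed under anaesthesia 6 h after day-3 dose; stomachs saline-washed, mucosa examined with hand lens; ulcer score, index and % ulceration by reported scoring; some stomachs formalin-fixed, H&E stained.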

[14] = Toxicity in fasting Wistar rat assessed as ulcer score at 20 mg/kg, po via gavage treated for 3 days consecutively by H and E staining based analysis (reference value: 0); format: organism-based; details: in vivo, 72 h, time 3 day; how it was run: as §3
[15] = Toxicity in fasting Wistar rat assessed as ulceration at 5 mg/kg, po via gavage treated for 3 days consecutively by H and E staining based analysis (reference value: 0 %); format: organism-based; details: in vivo, 72 h, time 3 day; how it was run: as §3
[16] = test system: Gastric mucosa; assay: Antioxidant activity in gastric mucosal tissue in Wistar rat assessed as decrease in nitrite level at 20 mg/kg, po; format: functional, organism-based
How it was run: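 Fasted rats (n = 6/group) gavaged once daily for 3 days in 0.3% Na CMC and sacrificed 6 h after the final dose. Randomly chosen stomachs homogenized in cold PBS pH 7.4 and centrifuged at 1000 rpm for 10 min at 4 °C. Supernatant protein measured by Bradford assay; GSH and nitrate then measured by reported methods.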

[17] = Toxicity in Wistar rat assessed as change in serum ALT level at 20 mg/kg, po; format: organism-based; details: in vivo
How it was run: (§4)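 Rats dosed orally in 0.3% Na CMC; retro-orbital blood clotted at room temperature, serum separated at 2000 rpm, 20 min, 4 °C; ALT, AST, creatinine and urea by commercial kits; n = 6 per group, mean ± SD; Tukey test after repeated-measures one-way ANOVA.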

[18] = Toxicity in Wistar rat assessed as change in serum AST level at 20 mg/kg, po; format: organism-based; details: in vivo; how it was run: as §4
[19] = test system: Rattus norvegicus; assay: Anti-inflammatory activity in Wistar rat assessed as reduction in ADP/collagen-induced platelet aggregation at 20 mg/kg, po; format: functional, organism-based
How it was run: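 Platelet-rich plasma from treated rats (n = 6/group) adjusted to 4 × 10^8 platelets per ml in Tyrode's buffer. Absorbance read at 570 nm, then aggregation induced with ADP plus 5 μg ml−1 collagen. Plates incubated 5 min at 37 °C with shaking and absorbance re-read at 570 nm. Percent aggregation derived from the absorbance change.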

[20] = test system: Rattus norvegicus; assay: Cardio-protective activity in ISO-treated Wistar rat assessed as decrease in serum LDH level at 20 mg/kg, po; format: functional, organism-based
How it was run: (§5)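 Rats (n = 6/group) given ISO 100 mg kg−1 s.c., then oral test compound in 0.3% CMC; vehicle controls. Retro-orbital blood, serum separated at 4000 rpm, 4 °C, 10 min; LDH and CK-MB by commercial kits; mean ± SD.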

[21] = test system: Rattus norvegicus; assay: Cardio-protective activity in ISO-treated Wistar rat assessed as decrease in serum CK-MB level at 20 mg/kg, po; format: functional, organism-based; how it was run: as §5

Row | Compound | Activity [1] | Activity [2] | Activity [3] | Activity [4] | Activity [5] | Activity [6] | Activity [7] | Activity [8] | inhibition [9] | Activity [10] | Activity [11] | Activity [12] | Activity [13] | Activity [14] | Activity [15] | Activity [16] | Activity [17] | Activity [18] | Activity [19] | Activity [20] | also measured
1 | Clc1ccc(-c2nnc(CN3CCN(C(c4ccccc4)c4ccc(Cl)cc4)CC3)o2)cc1 (configuration not stated) | Non-toxic | Non-toxic | 3.43 mm | 4.18 mm | 3.22 mm | 3.24 mm | 3.37 mm | 3.41 mm | Dose-dependent-effect | Active | 2.01 mm | 1.94 mm | 0 | 0.018 | 0% | Active | Non-toxic | Non-toxic | Active | Active | Activity [21]: Active
2 | O=[N+]([O-])c1ccc(-c2nnc(CN3CCN(C(c4ccccc4)c4ccc(Cl)cc4)CC3)o2)cc1 (configuration not stated) | Non-toxic | Non-toxic | 3.65 mm | 4.57 mm | 4.32 mm | 3.96 mm | 3.89 mm | 3.91 mm | Dose-dependent-effect | Active | 2.3 mm | 2.24 mm | 0.01 | 0.093 | 0.667% | Active | Non-toxic | Non-toxic | Active | Active | Activity [21]: Active
